Measurements as given in ChEMBL document CHEMBL1138555, “N-acylated and N,N'-diacylated imidazolidine-2-thione derivatives and N,N'-diacylated tetrahydropyrimidine-2(1H)-thione analogues: synthesis and antiproliferative activity” (Eur J Med Chem, 2009).

Tests used:
MT4 = assay: Antiproliferative activity against human MT4 cells assessed as reduction of growth by MTT assay; type: functional, cell-based
How it was run: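 MT-4 lymphoblastoid T cells (ATCC) in RPMI 1640 with 10% FCS, penicillin/streptomycin, checked for mycoplasma. 1 × 10⁴ mock-infected cells per well with serial dilutions from a 100 mM DMSO stock. Incubated 4 days at 37 °C, viable cells counted by MTT. IC50 versus untreated controls by linear regression. Mean of three separate experiments.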

HL-60(TB) = assay: Growth inhibition of human HL-60(TB) cells after 48 hrs by sulforhodamine B assay; type: functional; conditions: HL-60, 48 h
How it was run: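 NCI 60-cell-line screen protocol: cells exposed to compound at five 10-fold dilutions from 10^-4 to 10^-8 M for the last 48 h of a 72 h incubation. Sulforhodamine B protein assay estimated viability/growth. GI50 (50% growth inhibition) derived; where not reached or exceeded, reported as greater or less than the highest or lowest concentration tested.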

K562 = assay: Growth inhibition of human K562 cells after 48 hrs by sulforhodamine B assay; type: functional; conditions: K562, 48 h
How it was run: (§1)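 NCI screen panel. Five 10-fold concentrations from 10^-4 to 10^-8 M. Exposure for the last 48 h of a 72 h incubation. Growth estimated by sulforhodamine B protein assay. GI50 is the concentration giving 50% growth inhibition. Where that level was not reached or was exceeded, the value is given as above or below the highest or lowest concentration tested.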

MOLT-4 = assay: Growth inhibition of human MOLT4 cells after 48 hrs by sulforhodamine B assay; type: functional; conditions: MOLT-4, 48 h; how it was run: as §1
[1] = Growth inhibition of human […] cells after 48 hrs by sulforhodamine B assay; type: functional; how it was run: as §1
SR = assay: Growth inhibition of human SR cells after 48 hrs by sulforhodamine B assay; type: functional
How it was run: (§2)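 NCI in vitro panel screen. Compounds tested at five 10-fold dilutions, 10^-4 to 10^-8 M. Cells in 96-well plates were exposed for the last 48 h of a 72 h incubation. Viability/growth was read by sulforhodamine B protein assay. GI50 is the concentration giving 50% growth inhibition. Values beyond the tested range are reported as greater or less than the maximum or minimum concentration.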

A549 = assay: Growth inhibition of human A549 cells after 48 hrs by sulforhodamine B assay; type: functional; conditions: A549, 48 h; how it was run: as §1
EKVX = assay: Growth inhibition of human EKVX cells after 48 hrs by sulforhodamine B assay; type: functional; how it was run: as §1
HOP-62 = assay: Growth inhibition of human HOP62 cells after 48 hrs by sulforhodamine B assay; type: functional; conditions: HOP-62, 48 h; how it was run: as §1
HOP-92 = assay: Growth inhibition of human HOP92 cells after 48 hrs by sulforhodamine B assay; type: functional; conditions: HOP-92, 48 h; how it was run: as §1
NCI-H23 = assay: Growth inhibition of human NCI-H23 cells after 48 hrs by sulforhodamine B assay; type: functional; conditions: NCI-H23, 48 h; how it was run: as §1
NCI-H322M = assay: Growth inhibition of human NCI-H322M cells after 48 hrs by sulforhodamine B assay; type: functional; how it was run: as §1
NCI-H460 = assay: Growth inhibition of human NCI-H460 cells after 48 hrs by sulforhodamine B assay; type: functional; conditions: NCI-H460, 48 h; how it was run: as §1
COLO 205 = assay: Growth inhibition of human COLO205 cells after 48 hrs by sulforhodamine B assay; type: functional; conditions: COLO 205, 48 h; how it was run: as §1
HCT-116 = assay: Growth inhibition of human HCT116 cells after 48 hrs by sulforhodamine B assay; type: functional; conditions: HCT-116, 48 h; how it was run: as §1
HCT-15 = assay: Growth inhibition of human HCT15 cells after 48 hrs by sulforhodamine B assay; type: functional; conditions: HCT-15, 48 h; how it was run: as §1
HT-29 = assay: Growth inhibition of human HT-29 cells after 48 hrs by sulforhodamine B assay; type: functional; conditions: HT-29, 48 h; how it was run: as §1
KM12 = assay: Growth inhibition of human KM12 cells after 48 hrs by sulforhodamine B assay; type: functional; conditions: KM12, 48 h; how it was run: as §1
SW-620 = assay: Growth inhibition of human SW620 cells after 48 hrs by sulforhodamine B assay; type: functional; conditions: SW-620, 48 h; how it was run: as §2
SF-295 = assay: Growth inhibition of human SF295 cells after 48 hrs by sulforhodamine B assay; type: functional; conditions: SF-295, 48 h; how it was run: as §1
SNB-19 = assay: Growth inhibition of human SNB19 cells after 48 hrs by sulforhodamine B assay; type: functional; conditions: SNB-19, 48 h; how it was run: as §2
SNB-75 = assay: Growth inhibition of human SNB75 cells after 48 hrs by sulforhodamine B assay; type: functional; conditions: SNB-75, 48 h; how it was run: as §2
U-251 = assay: Growth inhibition of human U251 cells after 48 hrs by sulforhodamine B assay; type: functional; conditions: U-251, 48 h; how it was run: as §2
LOX IMVI = assay: Growth inhibition of human LOXIMVI cells after 48 hrs by sulforhodamine B assay; type: functional; how it was run: as §1
Malme-3M = assay: Growth inhibition of human MALME-3M cells after 48 hrs by sulforhodamine B assay; type: functional; how it was run: as §1
M14 = assay: Growth inhibition of human M14 cells after 48 hrs by sulforhodamine B assay; type: functional; conditions: M14, 48 h; how it was run: as §1
SK-MEL-2 = assay: Growth inhibition of human SK-MEL-2 cells after 48 hrs by sulforhodamine B assay; type: functional; conditions: SK-MEL-2, 48 h; how it was run: as §1
SK-MEL-28 = assay: Growth inhibition of human SK-MEL-28 cells after 48 hrs by sulforhodamine B assay; type: functional; conditions: SK-MEL-28, 48 h; how it was run: as §1
SK-MEL-5 = assay: Growth inhibition of human SK-MEL-5 cells after 48 hrs by sulforhodamine B assay; type: functional; conditions: SK-MEL-5, 48 h; how it was run: as §1
UACC-257 = assay: Growth inhibition of human UACC257 cells after 48 hrs by sulforhodamine B assay; type: functional; conditions: UACC-257, 48 h; how it was run: as §2
UACC-62 = assay: Growth inhibition of human UACC62 cells after 48 hrs by sulforhodamine B assay; type: functional; conditions: UACC-62, 48 h; how it was run: as §2
IGROV-1 = assay: Growth inhibition of human IGROV1 cells after 48 hrs by sulforhodamine B assay; type: functional; conditions: IGROV-1, 48 h; how it was run: as §1
OVCAR-3 = assay: Growth inhibition of human OVCAR-3 cells after 48 hrs by sulforhodamine B assay; type: functional; conditions: OVCAR-3, 48 h; how it was run: as §1
OVCAR-4 = assay: Growth inhibition of human OVCAR4 cells after 48 hrs by sulforhodamine B assay; type: functional; conditions: OVCAR-4, 48 h; how it was run: as §1
OVCAR-8 = assay: Growth inhibition of human OVCAR8 cells after 48 hrs by sulforhodamine B assay; type: functional; conditions: OVCAR-8, 48 h; how it was run: as §1
SK-OV-3 = assay: Growth inhibition of human SKOV3 cells after 48 hrs by sulforhodamine B assay; type: functional; conditions: SK-OV-3, 48 h; how it was run: as §1
786-0 = assay: Growth inhibition of human 786-0 cells after 48 hrs by sulforhodamine B assay; type: functional; conditions: 786-0, 48 h; how it was run: as §1
ACHN = assay: Growth inhibition of human ACHN cells after 48 hrs by sulforhodamine B assay; type: functional; how it was run: as §1
CAKI-1 = assay: Growth inhibition of human Caki1 cells after 48 hrs by sulforhodamine B assay; type: functional; conditions: CAKI-1, 48 h; how it was run: as §1
RXF 393 = assay: Growth inhibition of human RXF393 cells after 48 hrs by sulforhodamine B assay; type: functional; conditions: RXF 393, 48 h; how it was run: as §1
SN12C = assay: Growth inhibition of human SN12C cells after 48 hrs by sulforhodamine B assay; type: functional; how it was run: as §2
TK-10 = assay: Growth inhibition of human TK10 cells after 48 hrs by sulforhodamine B assay; type: functional; conditions: TK-10, 48 h; how it was run: as §2
UO-31 = assay: Growth inhibition of human UO31 cells after 48 hrs by sulforhodamine B assay; type: functional; conditions: UO-31, 48 h; how it was run: as §2
PC-3 = assay: Growth inhibition of human PC3 cells after 48 hrs by sulforhodamine B assay; type: functional; conditions: PC-3, 48 h; how it was run: as §1
DU-145 = assay: Growth inhibition of human DU145 cells after 48 hrs by sulforhodamine B assay; type: functional; conditions: DU-145, 48 h; how it was run: as §1
NCI/ADR-RES = assay: Growth inhibition of human NCI/ADR-RES cells after 48 hrs by sulforhodamine B assay; type: functional; how it was run: as §1
MDA-MB-231 = assay: Growth inhibition of human MDA-MB-231 cells after 48 hrs by sulforhodamine B assay; type: functional; conditions: MDA-MB-231, 48 h; how it was run: as §1
MDA-MB-435 = assay: Growth inhibition of human MDA-MB-435 cells after 48 hrs by sulforhodamine B assay; type: functional; conditions: MDA-MB-435, 48 h; how it was run: as §1
BT-549 = assay: Growth inhibition of human BT549 cells after 48 hrs by sulforhodamine B assay; type: functional; conditions: BT-549, 48 h; how it was run: as §1

SMILES: O=C(C(=CN1CCN(C(=O)c2ccco2)C1=S)C(=O)c1ccccc1)c1ccccc1
- IC50 (MT4): 7 µM
- GI50 (HL-60(TB)): 9.9 µM
- GI50 (K562): 3.2 µM
- GI50 (MOLT-4): 15.2 µM
- GI50 [1]: 8.4 µM
- GI50 (SR): 1.3 µM
- GI50 (A549): 11.3 µM
- GI50 (EKVX): 8.1 µM
- GI50 (HOP-62): 15.9 µM
- GI50 (HOP-92): 27 µM
- GI50 (NCI-H23): 7 µM
- GI50 (NCI-H322M): 2.2 µM
- GI50 (NCI-H460): 2.4 µM
- GI50 (COLO 205): 20 µM
- GI50 (HCT-116): 7.9 µM
- GI50 (HCT-15): 2.6 µM
- GI50 (HT-29): 16.9 µM
- GI50 (KM12): 2.3 µM
- GI50 (SW-620): 8.7 µM
- GI50 (SF-295): 11.1 µM
- GI50 (SNB-19): 29.2 µM
- GI50 (SNB-75): 27.4 µM
- GI50 (U-251): 2.7 µM
- GI50 (LOX IMVI): 1.2 µM
- GI50 (Malme-3M): 3.1 µM
- GI50 (M14): 7 µM
- GI50 (SK-MEL-2): 12.1 µM
- GI50 (SK-MEL-28): 17.8 µM
- GI50 (SK-MEL-5): 10.9 µM
- GI50 (UACC-257): 11.7 µM
- GI50 (UACC-62): 6.9 µM
- GI50 (IGROV-1): 5.6 µM
- GI50 (OVCAR-3): 7.3 µM
- GI50 (OVCAR-4): 16.1 µM
- GI50 (OVCAR-8): 16.2 µM
- GI50 (SK-OV-3): 41.8 µM
- GI50 (786-0): 8.2 µM
- GI50 (ACHN): 5.8 µM
- GI50 (CAKI-1): 7 µM
- GI50 (RXF 393): 5.8 µM
- GI50 (SN12C): 6.1 µM
- GI50 (TK-10): 6.9 µM
- GI50 (UO-31): 8.7 µM
- GI50 (PC-3): 23.6 µM
- GI50 (DU-145): 12.4 µM
- GI50 (NCI/ADR-RES): 9.2 µM
- GI50 (MDA-MB-231): 7.4 µM
- GI50 (MDA-MB-435): 7.2 µM
- GI50 (BT-549): 10 µM
